Results as given in ChEMBL document CHEMBL1921795, “Discovery, synthesis, and structure-activity relationship development of a series of N-4-(2,5-dioxopyrrolidin-1-yl)phenylpicolinamides (VU0400195, ML182): characterization of a novel positive allosteric modulator of the metabotropic glutamate receptor 4 (mGlu(4)) with oral efficacy in an …” (J Med Chem, 2011).

How the values were obtained:
Rattus norvegicus [1] = experiment: Oral bioavailability in Sprague-Dawley rat at 10 mg/kg by LC/MS analysis; type: ADME, organism-based; conditions: in vivo
[2] = AUC (0 to 6 hrs) in Sprague-Dawley rat hepatic portal vein plasma at 10 mg/kg, po; type: ADME, organism-based; design: time < 6 hr, dose 10 mg/kg, route oral
Rattus norvegicus [3] = experiment: AUC (0 to 24 hrs) in Sprague-Dawley rat at 10 mg/kg, po by LC/MS analysis; type: ADME, organism-based, Plasma; design: time < 24 hr, dose 10 mg/kg, route oral; conditions: in vivo
Rattus norvegicus [4] = experiment: AUC (0 to 24 hrs) in Sprague-Dawley rat at 1 mg/kg, iv by LC/MS analysis; type: ADME, organism-based, Plasma; design: time < 24 hr, dose 1 mg/kg, route intravenous; conditions: in vivo
In short: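 Male Sprague-Dawley rats (n=2, 250-300 g) with carotid artery and jugular vein catheters, acclimated about one week, fed ad libitum. Dose given through the jugular catheter in 20% DMSO/80% saline at 1 mL/kg. Carotid blood drawn pre-dose and at 2, 7, 15, 30 min and 1, 2, 4, 7, 24 h into chilled EDTA tubes. Plasma measured by LC/MS/MS; parameters from noncompartmental analysis of individual profiles.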

Rattus norvegicus [5] = experiment: Volume of distribution at steady state in Sprague-Dawley rat at 1 mg/kg, iv by LC/MS analysis; type: ADME, organism-based; design: dose 1 mg/kg, route intravenous; conditions: in vivo
In short: (§1)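 Male Sprague-Dawley rats (n=2, 250-300 g), carotid and jugular cannulated; 1 mg/kg iv via jugular catheter in 20% DMSO/80% saline. Arterial blood from pre-dose to 24 h, EDTA plasma analysed by LC/MS/MS; noncompartmental analysis of individual profiles.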

Rattus norvegicus [6] = experiment: Half life in Sprague-Dawley rat at 1 mg/kg, iv by LC/MS analysis; type: ADME, organism-based; design: dose 1 mg/kg, route intravenous; conditions: in vivo; in short: as §1
Rattus norvegicus [7] = experiment: Cmax in Sprague-Dawley rat at 10 mg/kg, po by LC/MS analysis; type: ADME, organism-based; design: dose 10 mg/kg, route oral; conditions: in vivo
[8] = Ratio of AUC in brain to plasma in Sprague-Dawley rat
Brain [9] = experiment: AUC (0 to 6 hrs) in Sprague-Dawley rat brain at 10 mg/kg, po; type: ADME, organism-based; design: time < 6 hr, dose 10 mg/kg, route oral; conditions: in vivo
Brain [10] = experiment: Fraction unbound in rat brain homogenate by equilibrium dialysis; type: ADME, tissue-based
[11] = Intrinsic clearance in rat hepatic microsomes at 1 uM by LC/MS/MS analysis; type: ADME, Microsome; conditions: rat liver microsomes
[12] = Intrinsic clearance in human hepatic microsomes; type: ADME, Microsome; conditions: human liver microsomes
Cytochrome P450 1A2 = molecular target: T1, Cytochrome P450 1A2 (Homo sapiens, UniProt P05177); experiment: Inhibition of CYP1A2 in human liver microsomes using phenacetin as substrate
T1 sequence (P05177 whole entry): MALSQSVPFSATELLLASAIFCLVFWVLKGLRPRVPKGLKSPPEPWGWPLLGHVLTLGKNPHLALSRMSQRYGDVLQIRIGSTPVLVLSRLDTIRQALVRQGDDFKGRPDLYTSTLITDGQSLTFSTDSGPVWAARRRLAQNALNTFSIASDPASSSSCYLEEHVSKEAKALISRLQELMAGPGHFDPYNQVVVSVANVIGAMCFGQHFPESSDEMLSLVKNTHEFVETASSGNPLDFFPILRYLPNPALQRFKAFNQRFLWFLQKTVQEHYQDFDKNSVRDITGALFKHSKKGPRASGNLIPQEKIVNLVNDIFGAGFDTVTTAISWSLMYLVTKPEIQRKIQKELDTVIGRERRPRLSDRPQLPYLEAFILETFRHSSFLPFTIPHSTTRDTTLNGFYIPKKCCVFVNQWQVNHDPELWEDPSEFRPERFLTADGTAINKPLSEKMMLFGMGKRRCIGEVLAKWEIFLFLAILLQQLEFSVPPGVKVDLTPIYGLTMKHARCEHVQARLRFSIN

Cytochrome P450 2D6 = Cytochrome P450 2D6 (Homo sapiens, UniProt P10635); experiment: Inhibition of CYP2D6 in human liver microsomes using […] as substrate; type: ADME, Microsome
In short: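 Pooled human liver microsomes (0.1 mg/mL) with probe cocktail (phenacetin 10 µM, diclofenac 5 µM, dextromethorphan 5 µM, midazolam 2 µM) in 0.1 M phosphate pH 7.4; compound 100 nM–30 µM in duplicate, 15 min preincubation at 37 °C, then 1 mM NADPH for 8 min. LC/MS/MS of metabolite formation; IC50 derived.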

Cytochrome P450 2C19 = Cytochrome P450 2C19 (Homo sapiens, UniProt P33261); experiment: Inhibition of CYP2C19 in human liver microsomes using S-mephenytoin as substrate; type: ADME, Microsome
Plasma [13] = experiment: Fraction unbound in rat plasma by equilibrium dialysis; type: ADME, cell-free
In short: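 Rat plasma spiked with compound, equilibrium dialysis against 25 mM phosphate buffer pH 7.4 for 4 h at 37 °C with shaking; both chambers matrix-matched, acetonitrile-extracted and quantified by LC/MS/MS; triplicate.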

Cytochrome P450 3A4 = Cytochrome P450 3A4 (Homo sapiens, UniProt P08684); experiment: Inhibition of CYP3A4 in human liver microsomes using […] as substrate; type: ADME, Microsome
Plasma [14] = experiment: Fraction unbound in human plasma; type: ADME, cell-free
Cytochrome P450 2C9 = Cytochrome P450 2C9 (Homo sapiens, UniProt P11712); experiment: Inhibition of CYP2C9 in human liver microsomes using diclofenac as substrate
[15] = molecular target: Metabotropic glutamate receptor 6 (Homo sapiens, UniProt O15303); experiment: Positive allosteric modulator activity at human mGlu6 receptor at 10 uM by thallium flux assay
In short: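 Cells expressing human mGlu6 with GIRK channels, thallium flux double-addition protocol. 10 µM compound or vehicle was added, then a full glutamate concentration-response 2.5 min later. A left shift >2-fold was scored as potentiator activity. A right shift >2-fold or max depression ≥75% was scored as antagonist activity. Mean ± SEM of three experiments in singlicate.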

Nucleic Acid = experiment: Ratio of drug level in brain to plasma in ip dosed rat; type: ADME, organism-based
[16] = molecular target: Metabotropic glutamate receptor 4 (Rattus norvegicus) (UniProt P31423); experiment: Positive allosteric modulator activity at rat mGlu4 receptor by thallium flux assay at 30 uM relative to glutamate
[17] = molecular target: T2, Metabotropic glutamate receptor 4 (Homo sapiens, UniProt Q14833); experiment: Positive allosteric modulator activity at human mGlu4 receptor expressed in CHO cells expressing Gqi5 by calcium mobilization assay
[18] = molecular target: Metabotropic glutamate receptor 4 (Rattus norvegicus) (UniProt P31423); experiment: Positive allosteric modulation of rat mGlu4 receptor assessed as potentiation of glutamate-induced thallium flux relative to (-)-PHCCC; design: concentration or dose not given beside the values
[19] = molecular target: Metabotropic glutamate receptor 4 (Rattus norvegicus, UniProt P31423); experiment: Positive allosteric modulator activity at rat mGlu4 receptor by thallium flux assay
[20] = molecular target: T2, Metabotropic glutamate receptor 4; experiment: Positive allosteric modulation of human mGlu4 receptor expressed in CHO cells coexpressing Gqi5 assessed as potentiation of glutamate-induced calcium mobilization relative to (-)-PHCCC; type: functional, cell-based
In short: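 CHO cells stably expressing human mGlu4 with chimeric Gqi5, plated overnight, loaded 45 min at 37 °C with 1 µM Fluo-4 AM. Compound (10-point, 1:3 dilutions) was added about 2.5 min before an EC20 glutamate, then EC80 glutamate 2 min later. Ca2+ fluorescence read at 470/540 nm. Four-parameter logistic fit.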

Cytochrome P450 2C9, sequence (P11712 whole entry): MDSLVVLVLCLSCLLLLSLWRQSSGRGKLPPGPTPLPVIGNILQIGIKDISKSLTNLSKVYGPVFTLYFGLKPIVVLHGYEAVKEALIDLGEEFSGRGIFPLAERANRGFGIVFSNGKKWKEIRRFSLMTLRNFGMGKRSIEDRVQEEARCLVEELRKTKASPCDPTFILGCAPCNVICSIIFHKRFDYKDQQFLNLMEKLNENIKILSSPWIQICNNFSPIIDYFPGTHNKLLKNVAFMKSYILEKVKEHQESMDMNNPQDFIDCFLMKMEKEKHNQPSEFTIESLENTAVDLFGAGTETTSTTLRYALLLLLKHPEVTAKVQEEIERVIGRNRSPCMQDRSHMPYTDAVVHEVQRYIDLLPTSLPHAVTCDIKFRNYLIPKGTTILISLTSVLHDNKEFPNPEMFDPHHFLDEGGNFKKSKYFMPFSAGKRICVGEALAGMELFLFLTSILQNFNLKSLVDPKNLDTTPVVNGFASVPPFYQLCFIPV
Cytochrome P450 2D6, sequence (P10635 whole entry): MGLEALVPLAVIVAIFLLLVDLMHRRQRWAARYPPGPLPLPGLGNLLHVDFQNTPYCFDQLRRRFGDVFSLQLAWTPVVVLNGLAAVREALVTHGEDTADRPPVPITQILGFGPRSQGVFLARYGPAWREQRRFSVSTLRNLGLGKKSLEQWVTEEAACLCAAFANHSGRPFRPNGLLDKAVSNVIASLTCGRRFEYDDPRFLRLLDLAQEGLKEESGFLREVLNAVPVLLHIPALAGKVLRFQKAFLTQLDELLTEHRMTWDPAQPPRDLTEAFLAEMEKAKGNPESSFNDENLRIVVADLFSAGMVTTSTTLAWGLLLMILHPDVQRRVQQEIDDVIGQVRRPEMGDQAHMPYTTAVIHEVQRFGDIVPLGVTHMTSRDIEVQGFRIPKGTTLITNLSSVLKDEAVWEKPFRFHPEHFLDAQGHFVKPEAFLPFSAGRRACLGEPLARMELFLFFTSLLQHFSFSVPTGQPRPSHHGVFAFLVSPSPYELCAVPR
Metabotropic glutamate receptor 4 (Rattus norvegicus), sequence (P31423 whole entry): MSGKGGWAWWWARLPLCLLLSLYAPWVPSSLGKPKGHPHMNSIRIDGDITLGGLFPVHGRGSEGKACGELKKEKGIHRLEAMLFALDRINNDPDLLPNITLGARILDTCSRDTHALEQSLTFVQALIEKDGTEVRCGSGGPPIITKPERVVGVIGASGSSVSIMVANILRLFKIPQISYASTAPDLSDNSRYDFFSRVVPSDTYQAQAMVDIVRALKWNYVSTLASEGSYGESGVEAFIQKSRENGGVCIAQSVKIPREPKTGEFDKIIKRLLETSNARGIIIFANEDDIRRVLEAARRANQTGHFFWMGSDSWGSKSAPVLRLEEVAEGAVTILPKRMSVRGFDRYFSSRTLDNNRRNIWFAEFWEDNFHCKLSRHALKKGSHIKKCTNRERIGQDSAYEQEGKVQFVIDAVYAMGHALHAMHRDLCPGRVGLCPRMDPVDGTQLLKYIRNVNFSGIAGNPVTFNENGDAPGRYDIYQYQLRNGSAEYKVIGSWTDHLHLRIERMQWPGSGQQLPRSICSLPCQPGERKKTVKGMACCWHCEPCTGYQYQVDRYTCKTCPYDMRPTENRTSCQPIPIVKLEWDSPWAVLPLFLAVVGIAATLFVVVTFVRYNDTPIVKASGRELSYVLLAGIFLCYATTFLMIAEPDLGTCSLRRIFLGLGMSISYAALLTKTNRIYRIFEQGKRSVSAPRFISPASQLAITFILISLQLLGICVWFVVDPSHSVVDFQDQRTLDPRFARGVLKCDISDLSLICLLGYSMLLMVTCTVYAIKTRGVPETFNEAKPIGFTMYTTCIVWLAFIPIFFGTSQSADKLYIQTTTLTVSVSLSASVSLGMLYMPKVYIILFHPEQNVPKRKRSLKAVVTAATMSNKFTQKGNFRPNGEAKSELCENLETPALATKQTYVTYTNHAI
T2 sequence (Q14833 whole entry): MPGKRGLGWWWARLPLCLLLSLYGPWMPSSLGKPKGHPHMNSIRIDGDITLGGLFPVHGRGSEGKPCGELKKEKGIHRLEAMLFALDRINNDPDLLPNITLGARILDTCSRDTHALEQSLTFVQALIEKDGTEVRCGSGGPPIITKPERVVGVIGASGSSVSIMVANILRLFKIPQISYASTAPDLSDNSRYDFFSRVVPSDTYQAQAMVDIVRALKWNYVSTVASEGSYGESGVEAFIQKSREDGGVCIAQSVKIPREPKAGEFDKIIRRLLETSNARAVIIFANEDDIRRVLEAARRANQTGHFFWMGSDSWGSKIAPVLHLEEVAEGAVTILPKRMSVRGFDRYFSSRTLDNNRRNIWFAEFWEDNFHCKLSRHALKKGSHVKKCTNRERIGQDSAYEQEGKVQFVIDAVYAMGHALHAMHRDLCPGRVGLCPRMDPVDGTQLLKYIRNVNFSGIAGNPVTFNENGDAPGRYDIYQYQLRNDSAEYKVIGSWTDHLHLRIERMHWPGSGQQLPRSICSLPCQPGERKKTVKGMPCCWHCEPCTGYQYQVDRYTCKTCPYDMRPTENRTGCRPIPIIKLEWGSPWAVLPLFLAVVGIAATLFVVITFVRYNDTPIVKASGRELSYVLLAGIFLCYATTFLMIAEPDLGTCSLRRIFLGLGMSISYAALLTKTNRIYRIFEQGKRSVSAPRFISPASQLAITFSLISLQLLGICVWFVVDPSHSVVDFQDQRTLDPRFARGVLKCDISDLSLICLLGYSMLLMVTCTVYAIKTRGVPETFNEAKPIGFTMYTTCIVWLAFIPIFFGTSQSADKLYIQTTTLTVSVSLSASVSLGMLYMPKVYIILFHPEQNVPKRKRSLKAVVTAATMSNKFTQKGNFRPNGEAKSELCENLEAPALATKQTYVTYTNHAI
Cytochrome P450 3A4, sequence (P08684 whole entry): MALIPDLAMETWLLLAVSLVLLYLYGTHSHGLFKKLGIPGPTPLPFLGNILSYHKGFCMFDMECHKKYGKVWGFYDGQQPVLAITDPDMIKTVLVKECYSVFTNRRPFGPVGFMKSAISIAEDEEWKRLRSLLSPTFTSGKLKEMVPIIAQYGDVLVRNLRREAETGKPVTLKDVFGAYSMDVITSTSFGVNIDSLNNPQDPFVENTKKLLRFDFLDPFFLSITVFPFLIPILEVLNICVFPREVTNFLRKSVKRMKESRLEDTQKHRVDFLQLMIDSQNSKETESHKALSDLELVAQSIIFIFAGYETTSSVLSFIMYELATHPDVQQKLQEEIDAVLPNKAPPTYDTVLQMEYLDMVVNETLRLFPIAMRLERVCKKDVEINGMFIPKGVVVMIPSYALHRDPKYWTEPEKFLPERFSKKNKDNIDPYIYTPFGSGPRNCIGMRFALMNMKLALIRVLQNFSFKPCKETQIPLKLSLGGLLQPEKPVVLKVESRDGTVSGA
Cytochrome P450 2C19, sequence (P33261 whole entry): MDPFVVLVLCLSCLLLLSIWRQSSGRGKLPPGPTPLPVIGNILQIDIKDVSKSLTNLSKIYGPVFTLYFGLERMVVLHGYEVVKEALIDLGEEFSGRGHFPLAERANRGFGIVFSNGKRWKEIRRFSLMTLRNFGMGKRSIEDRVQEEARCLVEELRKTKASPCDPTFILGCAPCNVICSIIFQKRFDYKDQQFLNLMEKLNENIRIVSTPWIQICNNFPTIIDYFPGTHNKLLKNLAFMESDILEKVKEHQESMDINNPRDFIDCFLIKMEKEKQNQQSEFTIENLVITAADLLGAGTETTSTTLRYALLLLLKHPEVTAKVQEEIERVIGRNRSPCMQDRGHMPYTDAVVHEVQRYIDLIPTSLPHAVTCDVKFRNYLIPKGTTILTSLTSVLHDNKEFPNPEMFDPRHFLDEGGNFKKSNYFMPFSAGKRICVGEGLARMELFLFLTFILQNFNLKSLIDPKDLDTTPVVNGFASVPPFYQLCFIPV
Metabotropic glutamate receptor 6, sequence (O15303 whole entry): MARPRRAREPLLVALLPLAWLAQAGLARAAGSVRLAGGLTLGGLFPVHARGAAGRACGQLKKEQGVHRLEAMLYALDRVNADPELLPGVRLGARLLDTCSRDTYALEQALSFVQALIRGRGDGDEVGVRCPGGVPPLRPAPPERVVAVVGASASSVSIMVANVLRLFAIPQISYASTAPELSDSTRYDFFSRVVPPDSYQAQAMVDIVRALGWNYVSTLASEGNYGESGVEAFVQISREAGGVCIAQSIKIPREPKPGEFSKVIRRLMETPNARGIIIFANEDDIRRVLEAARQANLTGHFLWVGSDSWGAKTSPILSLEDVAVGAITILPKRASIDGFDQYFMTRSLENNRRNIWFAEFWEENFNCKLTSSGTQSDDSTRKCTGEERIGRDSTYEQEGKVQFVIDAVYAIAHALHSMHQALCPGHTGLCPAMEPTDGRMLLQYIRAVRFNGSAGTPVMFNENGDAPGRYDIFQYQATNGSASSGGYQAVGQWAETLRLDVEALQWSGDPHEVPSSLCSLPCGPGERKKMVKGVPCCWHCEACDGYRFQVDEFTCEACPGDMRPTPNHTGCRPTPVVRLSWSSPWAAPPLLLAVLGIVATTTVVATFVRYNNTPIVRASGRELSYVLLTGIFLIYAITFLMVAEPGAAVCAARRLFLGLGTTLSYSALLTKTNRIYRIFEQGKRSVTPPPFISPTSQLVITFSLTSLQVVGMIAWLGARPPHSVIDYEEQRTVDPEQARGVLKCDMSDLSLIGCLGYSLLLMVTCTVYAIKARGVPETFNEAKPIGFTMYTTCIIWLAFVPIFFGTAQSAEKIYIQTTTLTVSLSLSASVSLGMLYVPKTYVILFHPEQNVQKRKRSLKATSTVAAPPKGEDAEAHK
Metabotropic glutamate receptor 4 (Rattus norvegicus, UniProt P31423), sequence (P31423 whole entry): as the sequence (P31423 whole entry) above

Structure (SMILES) | Fu (Brain [10]) | CLint scaled at 1 µM [11] | CLint scaled [12] | IC50 (Cytochrome P450 1A2) | IC50 (Cytochrome P450 2D6) | IC50 (Cytochrome P450 2C19) | Fu (Plasma [13]) | IC50 (Cytochrome P450 3A4) | Fu (Plasma [14]) | IC50 (Cytochrome P450 2C9) | other results
Cl.O=C(Nc1ccc(N2C(=O)[C@@H]3[C@H](C2=O)[C@@H]2C=C[C@H]3C2)c(Cl)c1)c1ccccn1 |  |  |  |  |  |  |  |  |  |  | F (Rattus norvegicus [1]): 97%; AUC(0-t) at 6 h [2]: 8.48 nM·h; AUC (Rattus norvegicus [3]): 4354 ng·h/mL; AUC (Rattus norvegicus [4]): 454 ng·h/mL; Vdss (Rattus norvegicus [5]): 18 L/kg; t1/2 (Rattus norvegicus [6]): 40.4 min; Cmax (Rattus norvegicus [7]): 238 ng/mL; Kp [8]: 0.93; AUC (Brain [9]): 800 nM·h
O=C(Nc1ccc(N2C(=O)CC(c3ccccc3)C2=O)c(Cl)c1)c1ccccn1 (racemic) | 1.4% | 32.6 mL/min/kg | 19.9 mL/min/kg | 8.9 µM | > 30 µM | 17.6 µM | 0.17% | > 30 µM | 0.02% | 8.7 µM | 
O=C(Nc1ccc(N2C(=O)[C@@H]3[C@H](C2=O)[C@@H]2C=C[C@H]3C2)c(Cl)c1)c1ccccn1 (mixture of isomers) | 7.6% | 53 mL/min/kg | 19.7 mL/min/kg | > 30 µM | > 30 µM | > 30 µM | 3.2% |  | 4.1% | > 30 µM | EC50 [15]: > 10 µM
O=C(Nc1ccc(N2S(=O)(=O)c3ccccc3S2(=O)=O)cc1)c1ccccn1 |  |  |  | > 30 µM | > 30 µM |  | 3.8% | > 30 µM |  | > 30 µM | BPR (Nucleic Acid): 0.085; fold change (FC) [16]: 5.2; EC50 [17]: 136 nM; Activity [18]: 124%; EC50 [19]: 165 nM; Activity [20]: 99.7%
